KCNQ1 block: inhibitors of human KCNQ1 potassium channel; CHO-K1 KCNQ1, FluxOR thallium flux fluorescence; stronger effect = higher value; 310,000 tested, 1.3% active; B-score at 10 µM;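 active means compounds whose thallium flux B-score, printed positive for inhibition, exceeds three library SD while starting fluorescence stays within three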;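 further: channel opened by potassium depolarization with thallium stimulus after 20 min compound exposure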
hERG rescue: shields human hERG channel from block by proarrhythmic agents; AID 1511; activation (rescue from dofetilide block), less the hit threshold, % at 10 µM; 310,000 tested, 0.51% active; CHO-hERG, FluxOR thallium flux, dofetilide IC70 present;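 active means activation above the mean of controls blocked by dofetilide plus 5 SD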;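 further: thallium influx through hERG after potassium depolarization seen as dye fluorescence rise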
KCNK9 inh: human KCNK9 channel inhibition; Q9NPC2; HEK293 KCNK9, FluxOR thallium flux fluorescence; stronger effect = lower value; B-score at 10 µM; 310,000 tested, 1.2% active;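 active means ratio B-score over 3 SD below the library mean, with starting fluorescence within 5 SD of its mean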;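 further: negative B-score means less thallium flux so channel inhibition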
Target sequence (Q9NPC2 whole entry, looked up): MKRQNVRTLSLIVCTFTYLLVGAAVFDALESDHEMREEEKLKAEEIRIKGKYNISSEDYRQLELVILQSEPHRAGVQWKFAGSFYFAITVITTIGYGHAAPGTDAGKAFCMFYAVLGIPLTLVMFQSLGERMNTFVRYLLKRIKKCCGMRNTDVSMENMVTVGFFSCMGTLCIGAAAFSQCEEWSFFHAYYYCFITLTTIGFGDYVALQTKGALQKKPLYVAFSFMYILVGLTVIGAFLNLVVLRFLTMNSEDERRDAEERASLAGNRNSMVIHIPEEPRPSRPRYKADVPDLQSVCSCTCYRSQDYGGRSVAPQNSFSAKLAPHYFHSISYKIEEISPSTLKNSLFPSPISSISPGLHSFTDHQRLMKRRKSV
KCNQ1 act: potentiators or activators of human KCNQ1 potassium channel; P51787; CHO-K1 KCNQ1, thallium flux FluxOR fluorescence; stronger effect = higher value; B-score at 10 µM; 310,000 tested, 0.35% active;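 active means fluorescence ratio B-score, a plate-corrected score, at least three library SD, with initial intensity B-score within 5 SD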
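Assay system: CHO-K1 cells stably expressing KCNQ1; Medium: assay buffer with matched DMSO; Also added: K+/Tl+ depolarizing stimulus; Dosing: single dose; Timing: dye 90 min, compound 20 min, room temperature; Measured by: kinetic FluxOR thallium fluorescence, 10-s 1-Hz baseline, 110-s post-stimulus read; Read-out: peak-minus-minimum fluorescence over initial fluorescence, negative-control normalized, B-scored.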
KCNK3 inh: human KCNK3 channel inhibition, primary screen; O14649; CHO-KCNK3 thallium flux, FluxOR fluorescence; stronger effect = lower value; B-score at 10 µM; 340,000 tested, 0.84% active;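 active means B-score under library mean minus 4 SD, starting fluorescence ratio at most library mean plus 5 SD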;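 further: more negative B-score means stronger inhibition of thallium flux through KCNK3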
KCNK9 inh conf: human KCNK9 inhibitor confirmation; shares compounds with KCNK9 inh; HEK293 KCNK9 cells, FluxOR thallium flux fluorescence; inhibition, % at 10 µM; 4,900 tested, 43% active; AID 492992;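 active means thallium signal inhibited by more than 5 SD of the compound-free buffer control wells, on both duplicate plates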;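 further: 0% = assay buffer control wells without compound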
Kir2-1 spec: selectivity of KCNK9 modulators against mouse Kir2.1 | shares compounds with KCNK9 inh | Kir2.1 cells, FluxOR thallium flux fluorescence | inhibition, % at 10 µM | 4,900 tested, 4% active | AID 492993;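 active means thallium signal drop more than 5 SD beyond the mean of the no-compound control wells, seen in both duplicate plates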;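 further: signal is fluorescence rise after thallium addition divided by baseline fluorescence; plate controls were assay buffer only for no effect and full block by chlorpromazine control for full effect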
KCNK9 uninduced: non-induced cell nonspecific activity of KCNK9 modulators; shares compounds with KCNK9 inh; non-induced KCNK9-HEK293, FluxOR thallium flux; inhibition, % at 10 µM; 4,900 tested, 40% active;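 active means thallium signal drop beyond 5 SD of the untreated control mean, on both duplicate plates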;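 further: plate controls were buffer only IC0 wells for no effect and SID17386958 at its maximal inhibitory level for full effect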
* = called active by the depositor; i = inactive; · = no result given. Compounds with a hit are over-represented: about 3.1% of the library has one in this group of screens.

SMILES	KCNQ1 block	hERG rescue	KCNK9 inh	KCNQ1 act	KCNK3 inh	KCNK9 inh conf	Kir2-1 spec	KCNK9 uninduced
CCOC(=O)N1CCN(C(=O)c2cc(-c3ccc(OCC)cc3)nc3ccccc23)CC1	i	-19	i	i	i	·	·	·
CN1OC[C@@H]2CN(C(=O)CCc3ccccc3)[C@H](c3cccc(-c4ccc(C#N)cc4)c3)C[C@@H]21	·	·	·	·	i	·	·	·
Cc1cc(/C=C2\C(=N)N3N=C(S(C)(=O)=O)SC3=NC2=O)c(C)n1Cc1ccccc1	i	-5	i	i	i	i	i	i
NC(=O)C1C2CCC(C2)C1C(N)=O (stereo unspecified)	·	·	·	·	i	·	·	·
O=C(NCC1CCCO1)c1cc2c([nH]c3ccccc32)c(-c2cccc(Cl)c2)n1 (stereo unspecified)	12*	-35	-11*	i	i	i	i	i
Cc1ccc(C)c2[nH]c(=O)c(CN(Cc3ccco3)C(=O)Nc3ccccc3)cc12	i	-16	-13*	i	i	62%*	i	i
CCOc1ccccc1NC(=O)c1cccc(NC(=O)c2ccco2)c1	i	-3	-9.4*	i	-9.9*	45%*	i	i
COc1ccccc1CN(C)C(=O)c1ccc(COc2ccccc2)cc1	i	-13	i	i	i	·	·	·
CCOc1ccccc1N1CCN(C/C=C/c2ccc(N(C)C)cc2)CC1	i	-9	i	i	i	i	i	i
CCc1ccc(OCC(=O)Nc2ccncc2)c(Br)c1	i	-8	i	i	i	·	·	·
COc1cccc(-c2ccc(SCc3ccccn3)nn2)c1	i	-23	i	i	i	i	i	i
CCOc1cc(N2CCOCC2)c(OCC)cc1NC(=O)COc1cccc(CC)c1	·	·	·	·	i	·	·	·
CCc1cc2c(-c3ccccc3)cc(=O)oc2cc1OCC(C)=O	i	-5	i	i	i	·	·	·
Cc1cc(C)c(NC(=O)CN(C)CC(=O)Nc2cccc(S(=O)(=O)N(C)c3ccccc3)c2)c(C)c1	·	·	·	·	i	·	·	·
Cc1cc(C)cc(NC(=O)c2cc(C)n(Cc3cccs3)c2C)c1	i	-12	i	i	i	·	·	·
Cc1ccc(C(C)NC(=O)c2cc3cc(Br)ccc3oc2=N)cc1 (stereo unspecified)	7*	-22	i	i	i	i	i	i
Cc1c(/C=N/n2cnnc2)c2ccccc2n1CCOc1ccc(Cl)cc1	i	-12	-8.2*	i	i	i	i	i
CC(C)c1ccc(-n2c(-c3ccccc3)c[n+]3c2CCc2ccccc2-3)cc1	i	-49	-16*	i	i	72%*	75%*	32%*
COc1ccc(C(c2nnnn2C(C)(C)C)N2CCN(C(=O)c3ccco3)CC2)cc1 (stereo unspecified)	i	-9	i	i	i	·	·	·
CCCOc1ccc2c3c(c(=O)oc2c1OCCC)CCCC3	i	-6	-12*	i	i	74%*	i	31%*
COc1ccc(CC(=O)NNC(=O)CCc2ccccc2)cc1OC	i	-1	i	i	i	·	·	·
CCOc1ccc(C2=C(C=C(C#N)C#N)C(c3ccccc3)c3ccccc3O2)cc1 (stereo unspecified)	i	-9	-11*	i	i	50%*	i	24%*
O=C(CC(Nc1ccccc1)C(=O)O)c1ccccc1 (stereo unspecified)	i	-14	i	i	i	·	·	·
COc1ccc(CN(C)Cc2cc(=O)oc3cc(C)c(C(C)C)cc23)cc1OC	i	-13	i	i	i	·	·	·
CC1CC(=O)NC(=O)N1Cc1ccccc1 (stereo unspecified)	·	·	·	·	i	·	·	·
SMILES	KCNQ1 block	hERG rescue	KCNK9 inh	KCNQ1 act	KCNK3 inh	KCNK9 inh conf	Kir2-1 spec	KCNK9 uninduced
CCOc1ccc(CCNC(=O)CSc2nnnn2C)cc1OCC	i	-8	-13*	i	i	i	i	i
COc1ccc(/C=C2\COc3ccccc3C2=O)cc1OC	i	-1	i	i	i	·	·	·
CCc1nnc(NC(=O)CSc2nnc(-c3ccoc3C)n2-c2cccc(C)c2)s1	i	-2	i	i	i	·	·	·
Cc1cc(-c2nn(-c3ccccc3F)cc2CN2CCN(c3ccccn3)CC2)c(C)s1	i	-7	i	i	i	i	i	i
N#CC1=C2SCN(c3ccccc3)CN2C(=O)CC1c1c(Cl)cccc1Cl (stereo unspecified)	i	-17	i	i	i	i	i	i
CC(=O)C1=C(C)NC(SCC(=O)c2ccc(F)cc2)=C(C#N)C1c1ccco1 (stereo unspecified)	i	-8	i	i	i	·	·	·
O=C(Nc1cn(-c2ccccc2)nc1-c1ccc(Cl)cc1)c1ccccc1	i	-14	-9.2*	i	i	50%*	i	42%*
CC(C)c1nnc(NC(=O)CSc2nnc(-c3ccco3)o2)s1	i	-9	i	i	i	·	·	·
CCN(CC(=O)Nc1ccc(NC(C)=O)cc1)C(=O)c1ccc(S(=O)(=O)N2CCCC2)cc1	·	·	·	·	i	·	·	·
COc1ccccc1C/C(N)=N/OC(=O)COc1cccc(C)c1	i	-9	i	i	i	i	i	i
CCn1nc([N+](=O)[O-])c(C(C#N)c2nc3cc(C(F)(F)F)ccc3s2)c(Cl)c1=O (stereo unspecified)	i	-9	i	i	i	i	i	i
CCOC(=O)C1(CCc2ccccc2)CCN(Cc2ccn[nH]2)CC1	i	-2	i	i	i	·	·	·
C=CCn1c(SCc2nc(N)nc(N3CCCCC3)n2)nnc1-c1ccco1	i	-2	i	i	i	·	·	·
CC1=NNC(=O)/C1=C\c1cn(-c2ccccc2)nc1-c1ccc(Cl)cc1	i	-8	i	i	i	i	i	i
Cc1ccccc1-n1ncc2c(SCC(=O)NC3CCCC3)ncnc21	i	-4	i	i	i	·	·	·
CCCCOc1ccc(N2C(=O)CC(NCc3ccncc3)C2=O)cc1 (stereo unspecified)	i	-11	i	i	i	·	·	·
O=C(Cc1ccc(Br)cc1)OCC(=O)N1CCc2ccccc2C1	i	-2	i	i	i	i	i	i

From PubChem BioAssay
